Our source for the MIC values is ChEMBL document CHEMBL1208687, “Synthesis, antibacterial activity evaluation and QSAR studies of novel dispiropyrrolidines” (2010).

Common to all, as to format: functional
In one test the test system is Bacillus subtilis. Description: Antimicrobial activity against Bacillus subtilis NCIM 2718 after 18 hrs by broth microdilution assay. The settings on record: NCIM 2718, 18 h. The method, boiled down: (§1)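 MIC by broth microdilution in Mueller Hinton broth, final inoculum 5 × 10⁵ CFU/ml. Compounds dissolved in absolute ethanol (10 mg per 1 ml stock), then serially diluted into successive wells. Incubated with organism at 37 °C for 18 h with growth and sterility controls, ethanol blank, and uninoculated dilutions checked for precipitation. Then 0.01% resazurin added, read after 2 h further incubation.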
For orientation: Dilution methods test growth across graded concentrations, often in twofold steps.

For another test, the system named is Staphylococcus aureus. Description: Antimicrobial activity against Staphylococcus aureus NCIM 5021 after 18 hrs by broth microdilution assay. The settings on record: NCIM 5021, 18 h. In short, it runs like this: as §1
For the next test, the system named is Pseudomonas aeruginosa. Description: Antimicrobial activity against Pseudomonas aeruginosa NCIM 5029 after 18 hrs by broth microdilution assay. The settings on record: NCIM 5029, 18 h. In short, it runs like this: as §1

In brackets after ≈: the same amount, converted by molar mass.

As for `COc1ccc([C@H]2CN(C)[C@@]3(C(=O)N(C)c4ccccc43)[C@@]23CC(=O)N(C)C3=O)cc1`, the minimum inhibitory concentration (MIC) against Bacillus subtilis came out at 596 µM (≈ 250 µg/mL); in the test with Staphylococcus aureus, 298 µM (≈ 125 µg/mL); in the test with Pseudomonas aeruginosa it was 298 µM (≈ 125 µg/mL).
As to `CN1C(=O)C[C@@]2(C1=O)[C@@H](c1ccccc1O)CN(C)[C@@]21C(=O)N(C)c2ccccc21`, the MIC in the test with Bacillus subtilis is 617 µM (≈ 250 µg/mL); with Staphylococcus aureus, 617 µM (≈ 250 µg/mL); with Pseudomonas aeruginosa it was 77 µM (≈ 31.2 µg/mL).
For `CC1(C)S[C@@H]2[C@H](NC(=O)[C@H](N)c3ccccc3)C(=O)N2[C@H]1C(=O)O` [AMPICILLIN], the MIC against Bacillus subtilis worked out at 168 µM (≈ 58.7 µg/mL); in the test on Staphylococcus aureus it was 84 µM (≈ 29.4 µg/mL); in the test on Pseudomonas aeruginosa, 168 µM (≈ 58.7 µg/mL).
Turning to `COc1ccc([C@H]2CN(C)[C@@]3(C(=O)N(Cc4ccccc4)c4ccccc43)[C@@]23CC(=O)N(C)C3=O)cc1`, the figures for the MIC with Bacillus subtilis, with Staphylococcus aureus and in the test with Pseudomonas aeruginosa were 504 µM (≈ 250 µg/mL), 252 µM (≈ 125 µg/mL) and 252 µM (≈ 125 µg/mL), respectively.
As for `COc1ccc([C@H]2CN(C)[C@@]3(C(=O)Nc4ccccc43)[C@@]23CC(=O)N(C)C3=O)cc1`, the MIC in the test with Bacillus subtilis amounted to 617 µM (≈ 250 µg/mL); in the test with Staphylococcus aureus, 617 µM (≈ 250 µg/mL); in the test on Pseudomonas aeruginosa, 154 µM (≈ 62.4 µg/mL).
Consider `C#CCN1C(=O)[C@]2(c3ccccc31)N(C)C[C@H](c1ccccc1O)[C@]21CC(=O)N(C)C1=O`, for which the MIC in the test with Bacillus subtilis was 291 µM (≈ 125 µg/mL); in the test with Staphylococcus aureus it was 291 µM (≈ 125 µg/mL); against Pseudomonas aeruginosa, 146 µM (≈ 62.7 µg/mL).
For `CN1C(=O)C[C@@]2(C1=O)[C@@H](c1ccc(Cl)cc1)CN(C)[C@@]21C(=O)N(C)c2ccccc21`, the MIC is 590 µM (≈ 250 µg/mL) in the test on Bacillus subtilis, 295 µM (≈ 125 µg/mL) in the test with Staphylococcus aureus and 147 µM (≈ 62.3 µg/mL) in the test with Pseudomonas aeruginosa.
Consider `CN(C)[C@@H]1C(O)=C(C(N)=O)C(=O)[C@@]2(O)C(O)=C3C(=O)c4c(O)cccc4[C@@](C)(O)[C@H]3C[C@@H]12` [TETRACYCLINE], for which the MIC against Bacillus subtilis stood at 1 µM (≈ 0.444 µg/mL); in the test on Staphylococcus aureus it was 2 µM (≈ 0.889 µg/mL); with Pseudomonas aeruginosa, 4 µM (≈ 1.78 µg/mL).
Take `CN1C(=O)C[C@@]2(C1=O)[C@@H](c1ccccc1O)CN(C)[C@@]21C(=O)Nc2ccccc21`: the MIC with Bacillus subtilis was 639 µM (≈ 250 µg/mL); in the test with Staphylococcus aureus, 639 µM (≈ 250 µg/mL); against Pseudomonas aeruginosa, 80 µM (≈ 31.3 µg/mL).
Consider `CN1C(=O)C[C@@]2(C1=O)[C@@H](c1ccc(Cl)cc1)CN(C)[C@@]21C(=O)Nc2ccccc21`, for which the MIC in the test with Bacillus subtilis amounted to 610 µM (≈ 250 µg/mL); against Staphylococcus aureus it was 305 µM (≈ 125 µg/mL); with Pseudomonas aeruginosa it was 152 µM (≈ 62.3 µg/mL).
Taken in the same sequence, the figures for `Cc1ccc([C@H]2CN(C)[C@@]3(C(=O)Nc4ccccc43)[C@@]23CC(=O)N(C)C3=O)cc1` were 642 µM (≈ 250 µg/mL), 321 µM (≈ 125 µg/mL) and 321 µM (≈ 125 µg/mL).

What is called MIC is the least concentration at which growth counts as inhibited. Low readings indicate inhibition by little substance, high ones a need for much substance.
